Data on 167 variants can be found in the RNAGym collection of RNA variant scans (doi:10.1002/anie.201605470).

B1: Osa-1-4 twister ribozyme (parent)
chain: CCGCCUAACACUGCCAAUGCCGGUCCCAAGCCCGGAUAAAAGUGGAGGGGGCGG

This data set covers variants of B1. Description: self-cleavage, relative activity (ratio to wild type); higher = more cleavage; co-transcriptional. The procedure, abridged:
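The 48 positions downstream of the cleavage site in a DNA template for a 54-nucleotide Oryza sativa twister ribozyme carried 97 % wild-type base and 1 % of each other base. After in vitro transcription (2 h, 37 °C) with co-transcriptional self-cleavage, the RNA was reverse-transcribed with a template-switching oligonucleotide, PCR-amplified and deep-sequenced. Relative activity is the fraction cleaved, judged by reads with or without upstream sequence and normalised to wild type.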
Regarding A41U G49A, the self-cleavage was 0.14. For A41U G49U, the self-cleavage stood at 0.13. Then A41U G49C, with 0.07; and A41G G51C, with 0.09.

Turning to A41G G51A, the self-cleavage was found to be 0.41. Then A41G G51U, with 0.12; and A41U C33U, with 0.81.

In the case of A41U C33A, the self-cleavage is 0.14. Then A41U C33G, with 0.1; and A41C G48C, with 0.1.

As to A41C G48A, the self-cleavage stood at 0.08. On to A41C G48U, for which the self-cleavage came out at 0.07.

For the variant A41G C25U, the self-cleavage was found to be 0.16. Take A41G C25G: the self-cleavage is 0.06. A41G C25A: the self-cleavage was 0.07.

Turning to A41C C14A, the self-cleavage was 0.07. Consider A41C C14U, for which the self-cleavage stood at 0.22. Then A41C C14G, with 0.15.

In the case of A41C G42U, the self-cleavage was found to be 0.11. Under A41C G42A stands 0.19.

Take A41C G42C: the self-cleavage was 0.12. As to A41U C14G, the self-cleavage was found to be 0.3. Then A41U C14U, with 0.7; and A41U C14A, with 0.13; and A41G C33A, with 0.07. Then A41G C33G, with 0.1; and A41G C33U, with 0.12; and A41G, with 0.84. Then A41U, with 1.02. Turning to A41U C11G, the self-cleavage is 0.45. Under A41U C11U stands 0.9; under A41U C11A, 0.79; under A41U G35A, 0.83. Under A41U G35C stands 0.77; under A41U G35U, 0.87.

In the case of A41G A46U, the self-cleavage was determined as 0.08. Under A41G A46C stands 0.06; under A41G A46G, 0.07; under A41C G34A, 0.76. Then A41C G34C, with 0.32; and A41C G34U, with 0.73. Turning to A41C G30U, the self-cleavage was 0.04. Then A41C G30C, with 0.05. Under A41C G30A stands 0.05. Then A41G G48U, with 0.05; and A41G G48A, with 0.08.

For the variant A41G G48C, the self-cleavage came to 0.08. Then A41G G23A, with 0.12; and A41G G23C, with 0.07; and A41G G23U, with 0.06. Under A41U U12G stands 0.69; under A41U U12A, 1.05; under A41U U12C, 0.91. In the case of A41C G47A, the self-cleavage worked out at 0.17.

As for A41C G47U, the self-cleavage was 0.2. As to A41C G47C, the self-cleavage stood at 0.09. Under A41U C9U stands 0.78; under A41U C9A, 0.42. Then A41U C9G, with 0.79; and A41C C25U, with 0.8.

In the case of A41C C25A, the self-cleavage was found to be 0.08. Then A41C C25G, with 0.08; and A41U A46G, with 0.07; and A41U A46U, with 0.09. Then A41U A46C, with 0.06; and A41U G13U, with 0.03; and A41U G13A, with 0.14. Under A41U G13C stands 0.03; under A41C C33U, 0.7. For the variant A41C C33G, the self-cleavage worked out at 0.09.

Turning to A41C C33A, the self-cleavage worked out at 0.13. Under A41U G42C stands 0.2.

For the variant A41U G42U, the self-cleavage turned out to be 0.15.

In the case of A41U G42A, the self-cleavage came to 0.35. Then A41U G44U, with 0.87; and A41U G44C, with 0.98; and A41U G44A, with 0.88. As to A41G G19U, the self-cleavage is 0.09. Then A41G G19A, with 0.17. Then A41G G19C, with 0.08; and A41G A8G, with 0.19; and A41G A8C, with 0.09. Under A41G A8U stands 0.1; under A41C G44C, 0.97; under A41C G44A, 0.81.

In the case of A41C G44U, the self-cleavage is 0.9.

For A41U G54A, the self-cleavage was 0.98. Under A41U G54U stands 0.99; under A41U G54C, 0.93. Then A41C A7U, with 0.09; and A41C G19C, with 0.14. Then A41C G19A, with 0.74; and A41C G19U, with 0.15; and A41U G22U, with 0.85. On to A41U G22A, for which the self-cleavage worked out at 1.

Turning to A41U G22C, the self-cleavage came to 0.1.

For the variant A41U G53A, the self-cleavage was 0.89. A41U G53C: the self-cleavage was found to be 0.11.

Regarding A41U G53U, the self-cleavage came to 0.36. Then A41G C27A, with 0.09; and A41G C27U, with 0.09. Under A41G C27G stands 0.04. Then A41U G23A, with 0.62. For the variant A41U G23U, the self-cleavage worked out at 0.09. Under A41U G23C stands 0.08.

Turning to A41G G34U, the self-cleavage worked out at 0.18. Under A41G G34C stands 0.16; under A41G G34A, 0.41; under A41C G53A, 0.73. As for A41C G53U, the self-cleavage came out at 0.28.

For the variant A41C G53C, the self-cleavage was 0.08. Under A41G C11A stands 0.12; under A41G C11G, 0.18; under A41G C11U, 0.34. Under A41U C31G stands 0.13; under A41U C31U, 0.94. Then A41U C31A, with 0.04; and A41G C32U, with 0.08. Turning to A41G C32G, the self-cleavage came out at 0.13. As to A41G C32A, the self-cleavage worked out at 0.06. Then A41C C20A, with 0.92; and A41C C20G, with 0.13. Under A41C C20U stands 0.95; under A41U C15G, 0.64; under A41U C15A, 0.26. Then A41U C15U, with 0.56.

Turning to A41C C32U, the self-cleavage was 0.09. Under A41C C32A stands 0.08; under A41C C32G, 0.11. For A41G U37C, the self-cleavage was 0.59. For the variant A41G U37A, the self-cleavage amounted to 0.86. Then A41G U37G, with 0.87. Under A41G G22A stands 0.48; under A41G G22U, 0.27. Under A41G G22C stands 0.05.

As to A41G C14G, the self-cleavage was 0.14. Under A41G C14A stands 0.07.

Turning to A41G C14U, the self-cleavage was 0.24. As for A41U G48U, the self-cleavage stood at 0.07. Then A41U G48A, with 0.09; and A41U G48C, with 0.1. Under A41G C52U stands 0.88. Then A41G C52G, with 0.84; and A41G C52A, with 0.84. As for A41G G42C, the self-cleavage amounted to 0.37. Under A41G G42A stands 0.72.

With A41G G42U, the self-cleavage worked out at 0.44. Under A41C A8C stands 0.09; under A41C A8G, 0.24. Under A41C A8U stands 0.16.

As to A41G U24A, the self-cleavage stood at 0.07. On to A41G U24C, for which the self-cleavage is 0.07. A41G U24G: the self-cleavage came to 0.04. Under A41U G51C stands 0.1.

Turning to A41U G51A, the self-cleavage stood at 0.59.

For A41U G51U, the self-cleavage turned out to be 0.26. With A41U U24A, the self-cleavage is 0.22. Under A41C U24G stands 0.03.

Regarding A41C U24C, the self-cleavage came to 0.1. On to A41C U24A, for which the self-cleavage stood at 0.13. Under A41C C11U stands 0.81; under A41C C11G, 0.24.

With A41C C11A, the self-cleavage was determined as 0.71. Under A41G A7U stands 0.08; under A41G A7G, 0.14; under A41G A7C, 0.05. Under A41U G30C stands 0.04.
